Activity calls are given as the source filed them. The calls are words filed in the database; no cut-off is given here.
Key:
HCT-116 [1] = test: Antitumor activity against human HCT-116 cells xenografted in BomTac:NMRI-Foxn1nu mouse assessed as T/C at 30 mg/kg, iv administered once a week upto 6 weeks relative to control; type: functional
In short: (§1)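 Female nude mice bore s.c. HCT 116 (2×10^6 cells), NCI-H460 (1×10^6 cells) or serially transplanted CXB1 tumor pieces. At ~50–100 mm³, mice were randomized into groups of 10 and dosed i.v. (0.1 N HCl/saline) or by gavage (0.5% hydroxyethyl-cellulose) at 10 mL/kg. Calipers read thrice weekly, volume = length×width²×π/6. T/C from median volumes on the last day.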

[2] = Drug uptake in human HCT-116 cells xenografted in BomTac:NMRI-Foxn1nu mouse at 35 mg/kg, iv measured after 168 hrs by HPLC-MS/MS analysis; type: ADME, organism-based, Neoplasm; details: tumour (HCT-116 xenograft)
In short: (§2)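 Female nude mice bearing s.c. HCT 116 xenografts (2 × 10⁶ cells), n = 3 per time point, given a single i.v. dose. Tumor, organs and EDTA plasma collected at 1, 8, 24, 48, 96 and 168 h. Tissue extracts and plasma analysed by HPLC-MS/MS. Tissue nmol/mg converted to nmol/L assuming density 1.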

HCT-116 [3] = test: Antitumor activity against human HCT-116 cells xenografted in BomTac:NMRI-Foxn1nu mouse assessed as early apoptosis at 40 mg/kg, iv 24 hrs after administration by tunel staining based immunohistochemistry analysis; type: functional, organism-based
In short: (§3)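 Female nude mice bore s.c. HCT 116 tumors (~200 mm³) and received a single i.v. 40 mg/kg dose or vehicle (n=3 per group per time). Tumor, small intestine and large intestine were taken at 6, 24 and 48 h. Frozen sections were stained for pSer10 histone H3 (immunoperoxidase) or by TUNEL. Positive area was calculated as % of tumor cell area; Student's t test.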

HCT-116 [4] = test: Antitumor activity against human HCT-116 cells xenografted in BomTac:NMRI-Foxn1nu mouse assessed as T/C at 20 mg/kg, iv administered once a week upto 6 weeks relative to control; type: functional; in short: as §1
[5] = Cmax in BomTac:NMRI-Foxn1nu mouse at 35 mg/kg, iv by HPLC-MS/MS analysis; type: ADME, organism-based; details: in vivo
In short: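 Female nude mice, n = 3, single i.v. dose (vehicle 0.1 N HCl diluted with 0.9% NaCl, 10 mL/kg). BI 6727 measured in EDTA plasma at several times by HPLC-MS/MS with internal standard. Parameters came from noncompartmental analysis. Terminal half-life was taken from the last two time points after i.v. dosing.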

NCI-H460 [6] = test: Induction of apoptosis in human NCI-H460 cells assessed as cleaved PRAP fragment level at 100 nmol/L incubated for 24 hrs by westernblot analysis; type: functional, cell-based
In short: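 Exponentially growing NCI-H460 cells treated with compound or DMSO control for 24 or 48 h, then harvested. Cleaved PARP fragment detected by Western blot.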

NCI-H460 [7] = test: Antimitotic activity against human NCI-H460 cells assessed as G2-M arrest with apoptosis at 100 nmol/L incubated for 24 hrs by PI staining based flow cytometric analysis; type: functional, cell-based
In short: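 Log-phase NCI-H460 cells were treated with 0.1% DMSO or inhibitor (dose series for 24 h; 100 nmol/L time course at 0, 24, 48, 72 h). Cells were fixed in 80% ethanol, permeabilized with 0.25% Triton X-100 for 5 min, then given 0.1% RNase plus 10 µg/mL propidium iodide for 20 min at RT. DNA content was read by flow cytometry.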

HCT-116 [8] = test: Antitumor activity against human HCT-116 cells xenografted in BomTac:NMRI-Foxn1nu mouse assessed as tumor regression at 15 mg/kg, iv administered twice a week on consecutive days; type: functional, organism-based; in short: as §1
[9] = AUC (0 to 24 hrs) in human HCT-116 cells xenografted in BomTac:NMRI-Foxn1nu mouse at 50 mg/kg, po administered once a week upto 6 weeks by HPLC-MS/MS analysis; type: ADME, organism-based; details: in vivo, 1008 h
HCT-116 [10] = test: Antitumor activity against human HCT-116 cells xenografted in BomTac:NMRI-Foxn1nu mouse assessed as the number of apoptotic cells in large intestine at 40 mg/kg, iv; type: functional, organism-based; in short: as §3
[11] = AUC (0 to 24 hrs) in human NCI-H460 cells xenografted in BomTac:NMRI-Foxn1nu mouse at 10 mg/kg, po administered daily upto 6 weeks by HPLC-MS/MS analysis; type: ADME, organism-based; details: in vivo, 1008 h
HCT-116 [12] = test: Antitumor activity against human HCT-116 cells xenografted in BomTac:NMRI-Foxn1nu mouse assessed as T/C at 7 mg/kg, po administered daily upto 6 weeks relative to control; type: functional; in short: as §1
HCT-116 [13] = test: Antitumor activity against human HCT-116 cells xenografted in BomTac:NMRI-Foxn1nu mouse assessed as mitotic index in large intestine at 40 mg/kg, iv; type: functional, organism-based; in short: as §3
[14] = Antitumor activity against human CXB1 cells xenografted in BomTac:NMRI-Foxn1nu mouse assessed as T/C at 15 mg/kg, iv administered twice a week upto 6 weeks relative to control; type: functional, CXB1 cell; in short: as §1
HCT-116 [15] = test: Antitumor activity against human HCT-116 cells xenografted in BomTac:NMRI-Foxn1nu mouse assessed as tumor growth delay at 25 mg/kg, iv administered twice a week on consecutive days; type: functional, organism-based; in short: as §1
HCT-116 [16] = test: Antitumor activity against human HCT-116 cells xenografted in BomTac:NMRI-Foxn1nu mouse assessed as T/C at 25 mg/kg, iv administered twice a week upto 6 weeks relative to control; type: functional; in short: as §1
HCT-116 [17] = test: Antitumor activity against human HCT-116 cells xenografted in BomTac:NMRI-Foxn1nu mouse assessed as the number of apoptotic cells in small intestine at 40 mg/kg, iv; type: functional, organism-based; in short: as §3
[18] = AUC (0-24hrs) in BomTac:NMRI-Foxn1nu mouse at 50 mg/kg, po by HPLC-MS/MS analysis; type: ADME, organism-based; details: in vivo
In short: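 Single oral dose to female nude mice or male Wistar rats. EDTA plasma was collected over 24 h and quantified by LC-MS/MS after extraction with internal standard. AUC0-24 was calculated from the concentration-time profile by the trapezoidal rule using noncompartmental analysis.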

[19] = AUC (0 to 24 hrs) in human HCT-116 cells xenografted in BomTac:NMRI-Foxn1nu mouse at 20 mg/kg, iv administered once a week upto 6 weeks by HPLC-MS/MS analysis; type: ADME, organism-based; details: in vivo, 1008 h
[20] = Drug uptake in human HCT-116 cells xenografted in BomTac:NMRI-Foxn1nu mouse at 35 mg/kg, iv measured after 8 hrs by HPLC-MS/MS analysis; type: ADME, organism-based, Neoplasm; details: tumour (HCT-116 xenograft); in short: as §2
[21] = AUC (0 to infinity) in BomTac:NMRI-Foxn1nu mouse at 35 mg/kg, iv by HPLC-MS/MS analysis; type: ADME, organism-based; details: in vivo
In short: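 Single i.v. dose: male Wistar rats (n=4) by 5-min infusion, female nude mice (n=3). EDTA plasma was sampled at various times and extracted with internal standard, NaOH, methanol/formic acid and acetonitrile. Analysis by LC-MS/MS (ESI+, C18, ammonium acetate pH 4.0/acetonitrile gradient). Noncompartmental parameters; AUC by trapezoidal rule.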

concentration at 168 h [2]: 4 µM | Cmax [5]: 7.1 µM | AUC [9]: 44 µM·h | AUC [11]: 61 µM·h | AUC(0-t) [18]: 58 µM·h | AUC [19]: 40 µM·h | concentration at 8 h [20]: 32 µM | AUC(0-inf) [21]: 100 µM·h
SMILES: CC[C@@H]1C(=O)N(C)c2cnc(Nc3ccc(C(=O)N[C@H]4CC[C@H](N5CCN(CC6CC6)CC5)CC4)cc3OC)nc2N1C(C)C [VOLASERTIB]
T/C (HCT-116 [1]): 3% | Activity (HCT-116 [3]): Active | T/C (HCT-116 [4]): 9% | Activity (NCI-H460 [6]): Active | Activity (NCI-H460 [7]): Active | Activity (HCT-116 [8]): Active | Activity (HCT-116 [10]): inactive | T/C (HCT-116 [12]): 3% | Activity (HCT-116 [13]): inactive | T/C [14]: 12% | Activity (HCT-116 [15]): Active | T/C (HCT-116 [16]): 0.3% | Activity (HCT-116 [17]): inactive

Source: ChEMBL document CHEMBL5661977, “BI 6727, a Polo-like kinase inhibitor with improved pharmacokinetic profile and broad antitumor activity” (Clin Cancer Res, 2009)
